Compound activity as filed in PubChem BioAssay.
KCNQ1 inh: blocks the human KCNQ1 potassium channel; CHO-K1 KCNQ1, FluxOR thallium flux fluorescence; active compounds read high; 310,000 compounds, 1.3% hits; AID 2642; P51787; B-score at 10 µM;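 active means compounds whose thallium flux B-score, printed positive for inhibition, exceeds three library SD while starting fluorescence stays within three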;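 further: channel opened by potassium depolarization with thallium stimulus after 20 min compound exposure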
KCNK9 inh: human KCNK9 channel inhibition | 310,000 compounds, 1.2% hits | B-score at 10 µM | AID 488922 | HEK293 KCNK9, FluxOR thallium flux fluorescence; active compounds read low;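 active means ratio B-score over 3 SD below the library mean, with starting fluorescence within 5 SD of its mean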;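 further: negative B-score means less thallium flux so channel inhibition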
Target sequence (Q9NPC2 whole entry, looked up): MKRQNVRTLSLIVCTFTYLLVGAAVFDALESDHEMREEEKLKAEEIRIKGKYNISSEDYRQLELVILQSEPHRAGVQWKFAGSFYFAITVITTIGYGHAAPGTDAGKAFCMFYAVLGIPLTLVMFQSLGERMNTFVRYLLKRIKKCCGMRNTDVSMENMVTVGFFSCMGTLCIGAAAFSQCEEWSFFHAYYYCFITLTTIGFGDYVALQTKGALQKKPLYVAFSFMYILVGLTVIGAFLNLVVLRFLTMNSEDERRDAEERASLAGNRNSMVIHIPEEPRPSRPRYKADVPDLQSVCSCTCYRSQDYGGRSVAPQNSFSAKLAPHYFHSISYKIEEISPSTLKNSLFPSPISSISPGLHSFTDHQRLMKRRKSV
KCNK3 block: human KCNK3 channel inhibition, primary screen | CHO-KCNK3 thallium flux, FluxOR fluorescence; active compounds read low | 340,000 compounds, 0.84% hits | B-score at 10 µM | AID 602410;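 active means B-score under library mean minus 4 SD, starting fluorescence ratio at most library mean plus 5 SD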;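 further: more negative B-score means stronger inhibition of thallium flux through KCNK3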
KCNQ1 act: human KCNQ1 channel potentiation or activation. AID 2648. B-score at 10 µM. CHO-K1 KCNQ1, thallium flux FluxOR fluorescence; active compounds read high. P51787. 310,000 compounds, 0.35% hits;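 active means fluorescence ratio B-score, a plate-corrected score, at least three library SD, with initial intensity B-score within 5 SD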
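Schedule – 37 °C overnight plating, 90-min dark dye load, 20-min compound pretreatment · System – stable KCNQ1 CHO-K1 line · Probe or stimulus – thallium- and potassium-containing depolarizing buffer · Measured by – kinetic FluxOR fluorescence, 10 s baseline plus 110 s post-stimulus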
Kir21 inh: inhibitors of mouse Kir2.1 inward-rectifier potassium channel; P35561; B-score at 10 µM; 310,000 compounds, 0.85% hits; HEK293-Kir2.1, FluxOR thallium flux fluorescence; active compounds read low;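 active means fluorescence ratio B-score at or below minus 3 SD of library scores, with starting-brightness B-score within 2 SD, cut at about -4.2 in these data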;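 further: channel flux triggered by added potassium and thallium sulfate stimulus; B-score of peak minus minimum fluorescence over baseline after thallium stimulus; more negative B-score means stronger Kir2.1 block with less thallium influx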
hERG rescue: compounds protecting human hERG from proarrhythmic drug block | 310,000 compounds, 0.51% hits | activation (rescue from dofetilide block), less the hit threshold, % at 10 µM | CHO-hERG, FluxOR thallium flux, dofetilide IC70 present | AID 1511;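 active means activation above the mean of controls blocked by dofetilide plus 5 SD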;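 further: thallium influx through hERG after potassium depolarization seen as dye fluorescence rise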
KCNK3 inh conf: confirmation of human KCNK3 two-pore domain potassium channel inhibitors; AID 651638; CHO-KCNK3 thallium flux, FluxOR fluorescence; 0% buffer, 100% carvedilol maximal block; shares compounds with KCNK3 block; 2,400 compounds, 99% hits; ratio percent of control, % at 10 µM;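 active means ratio percent of control, averaged over triplicates, above buffer control mean plus 5 SD, cut at about 64% in these data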;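 further: ratio is the fluorescence rise from min to max over baseline after thallium stimulus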
KCNK3 noninduced: activity in cells without induced KCNK3 expression; shares compounds with KCNK3 block; non-induced KCNK3 parental cells, FluxOR thallium flux; active compounds read low; thallium flux ratio (lower = more inhibition) at 10 µM; 2,400 compounds, 40% hits; AID 651747;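 active means thallium flux ratio, averaged over three wells, more than 5 SD below the buffer control mean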;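 further: host cells are CHO cells without KCNK3 induction; ratio is peak minus trough fluorescence over baseline then normalized to buffer controls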
* = called active by the depositor; i = inactive; x = not tested or not shown. A selection: hits, their analogues and other compounds. The true share with any hit is near 3.8%.

SMILES	KCNQ1 inh	KCNK9 inh	KCNK3 block	KCNQ1 act	Kir21 inh	hERG rescue	KCNK3 inh conf	KCNK3 noninduced
O=C(c1cccc2ccccc12)C1CCCN(C(=O)c2ccc(N3CCOCC3)cc2)C1 (configuration not stated)	i	i	-9.3*	i	-0.89	-14	99*	i
O=C(CNC(=O)c1ccc(Br)cc1)OCC(=O)c1ccccc1	i	i	i	i	-1.9	-3	x	x
O=C(Nc1cccc(-n2cnnn2)c1)c1cccs1	i	i	-10*	i	-0.55	-10	79*	i
CC1CCc2ccccc2N1C(=O)c1cccs1 (configuration not stated)	i	i	-8.9*	i	-1.1	-11	69*	i
COc1cc(C=O)ccc1OC(=O)c1ccc(C(C)C)cc1	i	i	i	i	-1	1	x	x
O=C(Nc1cccc(NC(=O)c2ccccc2Cl)c1)c1ccc(F)cc1	i	i	-9.3*	i	1.7	-5	95*	i
COc1cccc(CN2C(=O)N(C(C)C)C(N(O)C(=O)NC(C)C)C2(C)C)c1OC (configuration not stated)	i	i	i	i	-0.42	-4	x	x
O=C(Nc1ccc2nc(-c3ccco3)[nH]c2c1)c1ccco1	i	i	-8.9*	i	-0.34	-15	140*	i
COc1cc(C(=O)NNC(=O)C2CSC3(C)CCC(=O)N23)cc(OC)c1OC (configuration not stated)	x	x	i	x	x	x	x	x
Cc1ccc(C(=O)Nc2cccc(-c3nc4ncccc4o3)c2)cc1	i	i	-10*	i	-0.29	-18	90*	i
CNc1c(NS(=O)(=O)c2ccc(C3CCCCC3)cc2)c(=O)oc2ccccc12	i	i	-9.4*	i	-0.61	-8	87*	i
CCCc1nn(-c2cc(Cl)ccc2OC)c2c1C(=O)CC(C)(C)C2	i	i	-11*	i	-1.2	-8	87*	i
O=C(N/N=C/c1ccc(F)cc1)c1cc[n+]([O-])cc1	i	i	i	i	0	-2	x	x
O=C(Nc1cccc(O)c1)c1cccc(NC(=O)c2cccs2)c1	i	-8*	-13*	i	-0.45	-25	110*	i
Cc1cc(C)n2cc(CSCc3ccco3)nc2n1	i	i	-17*	i	-0.17	-3	78*	i
Cc1ccccc1S(=O)(=O)Oc1ccc2ccc(O)cc2c1	i	i	-10*	i	-0.67	-24	97*	i
Cn1c(-c2c(N)n(CCCc3ccccc3)c3nc4ccccc4nc23)nc2ccccc21	i	i	-9.2*	i	-1.3	-19	126*	0.15*
CCN(CC(=O)Nc1c(C(=O)OC)[nH]c2ccc(Cl)cc12)c1ccc2c(c1)OCO2	i	-7.2*	-9.2*	i	-0.3	-7	105*	0.15*
Cc1cccc(CSc2nc3ccncc3n2CC(=O)Nc2cc(C)cc(C)c2)c1	i	i	i	i	1.6	-10	x	x
CCCC(=O)Nc1cc(C)c(NC(=O)c2ccccn2)cn1	i	i	i	i	-0.08	-10	x	x
CCCn1nc([N+](=O)[O-])c(C(C#N)c2nc3ccccc3s2)c(Cl)c1=O (configuration not stated)	14*	i	-8.8*	i	-3.1	-23	133*	0.11*
O=C(Nc1ccc(Nc2ccccc2)cc1)c1ccc(Cl)c([N+](=O)[O-])c1	i	i	-11*	i	0.1	-7	125*	0.15*
CCOc1ccccc1C1C(C#N)=C(N)Oc2n[nH]c(CC)c21 (configuration not stated)	i	i	i	i	-2.2	-7	x	x
CCCSc1nc(NCc2ccco2)c2c3c(sc2n1)COC(C)(C)C3	6*	i	-9.6*	i	0.41	-11	108*	i
COCCN(CCOC)c1nc(-c2ccc(C)cc2)nc2ccccc12	i	i	-12*	i	0.25	-14	86*	0.13*
SMILES	KCNQ1 inh	KCNK9 inh	KCNK3 block	KCNQ1 act	Kir21 inh	hERG rescue	KCNK3 inh conf	KCNK3 noninduced
COc1ccc(Cn2c(/C=C/c3ccccc3)nc3ccccc32)cc1	i	-6.8*	-9.5*	i	0.02	-8	101*	0.15*
CCOC(=O)c1cc2c(=O)n3ccccc3nc2n(Cc2ccco2)c1=NC(=O)c1ccccc1OCC	i	i	-8.8*	i	-2.8	-12	91*	i
S=P(c1ccc(N2CCOCC2)cc1N1CCOCC1)(N1CCOCC1)N1CCOCC1	x	x	i	x	x	x	x	x
O=C(O)c1cc(=O)c2cc(Cl)ccc2o1	i	i	i	i	0	-8	x	x
CC(C)OC(=O)c1ccc(NC(=O)c2ccco2)cc1	i	i	-9.8*	i	-1.4	-10	91*	i
N#Cc1ccc(-c2ccc(OCC(=O)Nc3cccnc3)cc2)cc1	i	i	i	i	1.2	-2	x	x
Cc1nc(SC2CC(=O)N(c3cc(Cl)cc(Cl)c3)C2=O)nc2c1CCCC2 (configuration not stated)	i	i	-9.8*	i	-1.5	3	105*	0.16*
C=CCN(CC=C)C(=S)Nc1cc(Cl)ccc1OC	i	i	i	i	-0.34	1	x	x
COc1ccc([C@@H]2[C@@H](C(=O)C(C)(C)C)N3N=Cc4ccccc4[C@@H]3C23C(=O)OC(C)(C)OC3=O)cc1OC	i	i	i	i	-0.91	-30	x	x
CN(C)c1cc(N/N=C\c2ccccc2)nc(N(C)C)n1	i	i	i	i	-0.27	-17	x	x
CNC(=O)CSCc1cnn(-c2ccccc2)c1-n1cccc1	i	i	i	i	-0.6	-5	x	x
CCc1ccc(CN(C)C(=O)c2cc(=O)c3ccccc3o2)cc1	i	i	i	i	0.31	-14	x	x
O=C(OCCCCOC(=O)c1ccccc1)c1ccccc1	i	i	i	i	-1.1	-8	x	x
Cc1cc(NC(=O)CSc2nc3c([nH]c4ccccc43)c(=O)n2-c2cccc(C(F)(F)F)c2)no1	i	i	-11*	i	-0.67	-7	92*	i
C[C@H](CO)N1C[C@H](C)[C@@H](CN(C)Cc2ccc(Cl)c(Cl)c2)Oc2c(NS(=O)(=O)c3cccs3)cccc2C1=O	x	x	-14*	x	x	x	127*	0.14*
